This passage reports yeast fitness results from the RNAGym collection of RNA variant scans (doi:10.1126/science.aae0568).

The chains are these.
B1: tRNA (parent)
chain: GUUCCGUUGGCGUAAUGGUAACGCGUCUCCCUCCUAAGGAGAAGACUGCGGGUUCGAGUCCCGUACGGAACG

Variants at the floor of the assay were thinned out.

The variants in the series derive from B1. The series can be described thus: yeast fitness relative to wild type (ratio to wild type); higher = fitter; tRNA-Arg(CCU), competitive growth, 37 C, YPD. In short, it runs like this:
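Start and end populations of a pooled competition were compared by 100-nucleotide paired-end sequencing of gene amplicons. The Saccharomyces cerevisiae strains carried tRNA-Arg(CCU) gene variants at the native genomic locus, synthesised with a 3% per-site mutation rate at 69 sites, and competed in YPD at 37°C for 24 hours in six parallel replicates. Darwinian fitness relative to wild type was based on the change in genotype frequencies. Genotypes required ≥ 100 starting reads, and estimates < 0.5 were set to 0.5.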
Consider G9C A69C, for which the yeast fitness was 0.821.
In the case of U8G G12C G39A, the yeast fitness was not above 0.5.
As for G12C C27G C30A, the yeast fitness is not above 0.5.
The figure for U3C U16A C30U A40C is not above 0.5; for C22G C24A G38A A57G it is not above 0.5; for C5U G68U it is 0.88.
The figure for U2C C11U is 1.03; for C24U G38C C62G it is 0.623; for U7C C29U C31A C66G G67U it is not above 0.5.
In the case of G9C C62U G67C it was not above 0.5; in that of C29A U35C A70G, not above 0.5; in that of A15G A36G A43U, 0.601.
Regarding U28C G41A G52U, the yeast fitness was not above 0.5.
As for U7A C29U, the yeast fitness was found to be 0.67.
In the case of A20C A36C A45C it was 0.592; in that of A37C A42C C46A, 0.948; in that of C24U C55G C61G, not above 0.5.
C22G C34U A69U: the yeast fitness was 0.573.
As for C4G C5A C24U, the yeast fitness is not above 0.5.
Consider U7A C31G A70U, for which the yeast fitness was not above 0.5.
Turning to U7C U13G C30U, the yeast fitness was not above 0.5.
Take C30G A37G C61U: the yeast fitness is not above 0.5.
Consider C4U G12A C27G C34A C49G, for which the yeast fitness was not above 0.5.
As for U3C A45C, the yeast fitness is 0.856.
The figure for G38C U64A G68A A69C is not above 0.5; for U8A C11U G25A C33A A40U A69U it is not above 0.5.
In the case of A42C G48C C49A, the yeast fitness is not above 0.5.
Take G18C U35A A45C: the yeast fitness amounted to 0.671.
For G6C U8C C49U, the yeast fitness was 0.531.
As to C5G C11A A14G G25C C29G A70G, the yeast fitness was not above 0.5.
Take U54A A69C: the yeast fitness was 0.658.
With A57C G68C, the yeast fitness is 0.729.
For the variant G25C A40G, the yeast fitness amounted to 0.645.
For the variant G9A U19C C49G, the yeast fitness was found to be 0.634.
With U28C A43C G44C C61A, the yeast fitness stood at 0.548.
Consider U8C C27U C31A G56A, for which the yeast fitness was not above 0.5.
As to A14G G58C A65C, the yeast fitness was 0.593.
A42U U59A U64G: the yeast fitness is not above 0.5.
Regarding C22U C24A A43U A57G, the yeast fitness is not above 0.5.
On to U8A A20U G56A G67A, for which the yeast fitness was not above 0.5.
With G10A C55A, the yeast fitness was 0.67.
The figure for U19G G41C is 0.622; for A40C C62G G63A it is not above 0.5.
With C4G C24A C34A, the yeast fitness is 0.563.
Regarding U2G G50C, the yeast fitness is 0.6.
The figure for C27A A57C is 0.669; for G9A A43C A57C it is 0.569; for C29U A40C it is 0.815.
In the case of A37U A40C G58A it was 0.591.
For C30U C46A C61A G68A, the yeast fitness is not above 0.5.
As for C34A G50A C61G, the yeast fitness was not above 0.5.
On to U3A C4U C29G, for which the yeast fitness was not above 0.5.
With C24G A40U A43U C49G G50C C61U C66U, the yeast fitness is not above 0.5.
The figure for C4U C29G G38C is 0.621; for C30G A37G A40C C55A G58C A65U A70U it is 0.542.
The figure for U3C C11A C31A A42G G68C is not above 0.5; for G9A U32C C33G A37G G52A C55U it is 0.558.
As for C24G U53G C60A, the yeast fitness is not above 0.5.
In the case of U7A A43G G51C it was 0.537.
With U28A C30U A40G U54G, the yeast fitness was not above 0.5.
Turning to A15G G52A, the yeast fitness came to 0.772.
The figure for A37C A43U U47C A69U is 0.688; for A36U C49U it is 0.585; for G10A U16A G63A it is not above 0.5.
With U3G U8C A45G, the yeast fitness worked out at 0.702.
Take C31U A43C U54C A65C: the yeast fitness is not above 0.5.
Take U8C A15U U16A U26A: the yeast fitness is not above 0.5.
For the variant U16A G25C, the yeast fitness was determined as 0.974.
For C11G U28A, the yeast fitness is not above 0.5.
The figure for C22U A36G G51C is not above 0.5.
With A15U C55A, the yeast fitness is 0.503.
As to G51A G63C, the yeast fitness was 0.693.
In the case of U3A C66G G68C it was 0.623; in that of C31G C33A, 0.678; in that of U3A C5U A43G, 0.607.
In the case of U13C U47A G68A, the yeast fitness is not above 0.5.
Consider A21U C29G C31G A43U G58A U59C, for which the yeast fitness was not above 0.5.
As to C31U C34A A36G G38C G51A, the yeast fitness was not above 0.5.
Turning to U13C C55G C61G C66U, the yeast fitness was not above 0.5.
With G12A A36C G51A, the yeast fitness is 0.603.
In the case of G25A C29U C49U C61A, the yeast fitness is not above 0.5.
In the case of A42U A57U C62U it was 0.529; in that of U3C G12A A37C A45U G48C, 0.591.
In the case of G25C C31G G51C it was not above 0.5; in that of G17C C33G, 0.534; in that of G6C C22A G41A G44A C46A G52A C66U, not above 0.5.
For G23A C29G A45U C46U C60G C61U A69G, the yeast fitness was not above 0.5.
Consider G9A G58U A70G, for which the yeast fitness came out at 0.984.
Turning to U2G G9C G12A A42C C46A, the yeast fitness is 0.577.
Consider C5A U7C U19C, for which the yeast fitness was not above 0.5.
As for A14U C34G A43C C62A A70U, the yeast fitness was not above 0.5.
In the case of C4U U13A A14U C29U C30U A37G, the yeast fitness is not above 0.5.
The figure for U8A C11A C24U A40U is not above 0.5.
Turning to C60A C62U, the yeast fitness stood at 0.624.
In the case of U2A U19A A20C U26A, the yeast fitness is 0.578.
For the variant C31A G39A C46U, the yeast fitness is not above 0.5.
G12A C29A U35A: the yeast fitness is not above 0.5.
As to A21U C22G, the yeast fitness amounted to 1.01.
Take U7C G67C: the yeast fitness was 0.951.
With A37U G56A A65C, the yeast fitness came out at 0.5.
The figure for G17C G44C C66U is not above 0.5; for G25A C31U A37C G68U it is not above 0.5.
With C49U C55A C66U, the yeast fitness stood at 0.514.
The figure for U2A G6A U7C A15C C29G C33U is not above 0.5; for C22A U28A A40U C61A it is not above 0.5; for G58A G63C it is 0.784.
Turning to C22G G39A, the yeast fitness came out at 0.773.
The figure for C27G U28A C30G C31U A40G G67A is not above 0.5; for C24A C46G U59C C62G it is 0.617; for A40C A57U C61U it is not above 0.5.
On to A43C A57C, for which the yeast fitness turned out to be 0.681.
With C4U A14U C33G A69U, the yeast fitness was not above 0.5.
Consider U3A A20U C49U, for which the yeast fitness came out at 0.531.
Take U3A C4U A37G A40U: the yeast fitness is not above 0.5.
U3A A43U C49U: the yeast fitness came out at 0.69.
The figure for A14G C30U A43C G52A is not above 0.5; for G10C U13C G18C C27U C33G C46A C55U U64A G68C A70U it is not above 0.5; for A14U A20U G63A it is not above 0.5.
For U8A G18A U47G U54A, the yeast fitness is not above 0.5.
As to C4U G17A A37U U59C, the yeast fitness was not above 0.5.
In the case of U19A G67A, the yeast fitness is 0.866.
Turning to A21C C60A A69G, the yeast fitness was not above 0.5.
Take C24G A43C: the yeast fitness is 0.543.
As for U16A G39A A42G C55A C62A C66U, the yeast fitness came to 0.528.
G18C G44C: the yeast fitness came to 0.637.
U8A C33A A40G: the yeast fitness is not above 0.5.
The figure for U16G U26A C34U C62A is not above 0.5.
As for G10C U47A A57C, the yeast fitness was not above 0.5.
Regarding G12A A65C, the yeast fitness is 0.851.
Turning to C33U C34U G50A, the yeast fitness is 0.608.
As for C5G G12C, the yeast fitness turned out to be 0.816.
The figure for C11A G67A is 0.555.
In the case of U2A C5U C24U C34U A40C it was not above 0.5; in that of C5U C24G C31G C61G, not above 0.5.
The figure for C5A C11U C34A A40U A42U G68A is not above 0.5.
Take C29A C33A G51C C61U: the yeast fitness was not above 0.5.
With C5U U19G G67A, the yeast fitness came out at 0.649.
With G10C G12C G39A C61U, the yeast fitness was not above 0.5.
As for A15G U16C, the yeast fitness is 0.927.
With G6C A70C, the yeast fitness was determined as 0.938.
In the case of C30G G52C G67A it was not above 0.5; in that of A14U C30U A42G C66G, not above 0.5.
Consider G10A A42U U59A, for which the yeast fitness was not above 0.5.
On to U16A C46U, for which the yeast fitness was found to be 1.04.
The figure for C5U C30U C49G is 0.62; for C5U U26A U54C it is 0.644.
A21G G44A A45U: the yeast fitness is 0.914.
The figure for C30U C66G is 0.617.
Consider A36U G51C, for which the yeast fitness came to 0.612.
Consider U8A G67U, for which the yeast fitness stood at 0.636.
As to C5U G41A C49U A65G C66U, the yeast fitness was not above 0.5.
U19A C22U U32C C46U: the yeast fitness is not above 0.5.
The figure for A15G G58C is 0.949; for U3C G39C G63A it is 0.533; for U8A C22U C34G A36U A57G A65C it is not above 0.5.
The figure for U2C C24U C31U C46A U59A C61A is not above 0.5.
U7G C22U C24U U53A: the yeast fitness was not above 0.5.
As for C5U A14G U26C C30U A42C C61U, the yeast fitness is not above 0.5.
Turning to A21G A36G G38C C62G, the yeast fitness was not above 0.5.
U19A A37U G68U: the yeast fitness is not above 0.5.
For C11A A36G C62U, the yeast fitness was found to be 0.539.
On to U7C C31U A43G U59A, for which the yeast fitness stood at 0.505.
For U54G A65U, the yeast fitness is not above 0.5.
As to A15G A45C, the yeast fitness worked out at 0.796.
With U7A U19A C49U G56C G63C, the yeast fitness was not above 0.5.
As to A14U U47A C61A, the yeast fitness is not above 0.5.
In the case of U13C A20G A37G G58A it was not above 0.5.
